Measured values as given in ChEMBL document CHEMBL1144328, “2,3-Diarylthiophenes as selective EP1 receptor antagonists” (Bioorg Med Chem Lett, 2005).

Tests used:
[1] = target: T1, Thromboxane A2 receptor (Homo sapiens, UniProt P21731); experiment: Binding affinity against human Prostanoid TP receptor
T1 sequence (P21731 whole entry): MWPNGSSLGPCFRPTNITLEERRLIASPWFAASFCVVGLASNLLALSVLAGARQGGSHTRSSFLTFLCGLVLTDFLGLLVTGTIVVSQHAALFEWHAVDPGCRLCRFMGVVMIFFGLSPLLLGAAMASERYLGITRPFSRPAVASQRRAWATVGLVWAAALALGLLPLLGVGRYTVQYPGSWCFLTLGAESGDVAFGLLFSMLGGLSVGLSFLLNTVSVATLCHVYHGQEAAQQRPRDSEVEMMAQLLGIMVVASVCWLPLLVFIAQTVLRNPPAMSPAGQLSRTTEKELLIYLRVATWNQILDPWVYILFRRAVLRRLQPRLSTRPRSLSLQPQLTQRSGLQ

[2] = Half life of compound in rat; format: ADME; conditions: in vivo
[3] = target: T2, Prostaglandin E2 receptor EP1 subtype (Homo sapiens, UniProt P34995); experiment: Binding affinity against Prostaglandin E receptor was determined in human
T2 sequence (P34995 whole entry): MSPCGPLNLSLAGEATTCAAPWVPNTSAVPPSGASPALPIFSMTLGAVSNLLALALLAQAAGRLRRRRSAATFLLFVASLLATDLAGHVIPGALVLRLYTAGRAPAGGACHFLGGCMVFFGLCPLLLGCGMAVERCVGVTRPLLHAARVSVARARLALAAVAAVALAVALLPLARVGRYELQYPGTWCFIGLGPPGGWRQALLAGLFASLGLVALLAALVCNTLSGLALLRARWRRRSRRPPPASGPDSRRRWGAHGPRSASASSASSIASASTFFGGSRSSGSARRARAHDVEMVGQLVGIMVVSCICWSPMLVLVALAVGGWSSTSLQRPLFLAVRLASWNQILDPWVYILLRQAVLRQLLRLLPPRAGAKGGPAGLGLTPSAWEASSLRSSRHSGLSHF

[4] = target: T2, Prostaglandin E2 receptor EP1 subtype; experiment: Binding affinity against Prostaglandin E receptor in presence of 2% human serum albumin
[5] = target: T3, Prostaglandin E2 receptor EP1 subtype (Homo sapiens) (UniProt P34995); experiment: Inhibitory activity against Prostaglandin E receptor in functional cell based assay
T3 sequence (whole entry): T2 sequence (P34995 whole entry)
Summary of the method: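 HEK293 cells stably expressing human EP1, grown with hygromycin B and G418 at 37 °C and 6% CO2, seeded one day before, then loaded with FLIPR no-wash dye for 1 h at 37 °C in HBSS/20 mM HEPES pH 7.4. FLIPR fluorescence read after a 10 min antagonist preincubation and 5 min PGE2. PGE2 curves (0.001–30 µM) run alone and at three fixed antagonist concentrations; Kb reported.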

[6] = target: T4, Prostaglandin E2 receptor EP1 subtype (Rattus norvegicus, UniProt P70597); experiment: Binding affinity towards Prostaglandin E receptor was determined in rat
T4 sequence (P70597 whole entry): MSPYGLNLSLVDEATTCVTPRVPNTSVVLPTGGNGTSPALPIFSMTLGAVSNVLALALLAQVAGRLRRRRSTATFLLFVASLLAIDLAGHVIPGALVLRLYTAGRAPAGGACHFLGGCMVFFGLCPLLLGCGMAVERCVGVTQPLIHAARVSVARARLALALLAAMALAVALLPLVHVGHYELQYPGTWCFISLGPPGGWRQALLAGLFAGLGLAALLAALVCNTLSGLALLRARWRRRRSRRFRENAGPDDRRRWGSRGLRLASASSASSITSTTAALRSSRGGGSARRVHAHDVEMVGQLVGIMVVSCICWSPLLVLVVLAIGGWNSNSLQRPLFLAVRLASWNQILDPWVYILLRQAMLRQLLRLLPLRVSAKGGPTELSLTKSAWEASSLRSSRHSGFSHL

[7] = Bioavailability of compound in rat; format: ADME, organism-based; conditions: in vivo
[8] = Maximum plasma concentration of compound in rat at 4 h; format: ADME, organism-based

Ki [1] | half-life [2] | Ki [3] | Ki [4] | Kb [5] | Ki [6] | bioavailability [7] | Cmax [8] | SMILES
1200 nM | < 1 h | 9 nM | 17 nM | 97 nM |  |  |  | CC(NC(=O)c1cccc(-c2sccc2-c2cc(Cl)ccc2OCc2ccccc2)c1)c1cccnc1 (stereo not given)
390 nM | 2 h | 8 nM | 18 nM | 100 nM |  |  |  | NS(=O)(=O)c1cccc(-c2ccsc2-c2cc(Cl)ccc2OCc2ccccc2)c1
140 nM | 4 h | 6 nM | 280 nM | 1 nM | 12 nM | 73% | 20 µM | O=C(O)c1cccc(-c2sccc2-c2cc(Cl)ccc2OCc2ccccc2)n1
> 21000 nM | < 1 h | 4 nM | 5 nM |  |  |  |  | O=C(Cc1ccccc1)Nc1cccc(-c2sccc2-c2cc(Cl)ccc2OCc2ccccc2)c1
> 21000 nM | < 1 h | 52 nM | 72 nM |  |  |  |  | O=S(=O)(Cc1ccccc1)Nc1cccc(-c2sccc2-c2cc(Cl)ccc2OCc2ccccc2)c1
200 nM |  | 260 nM |  |  |  |  |  | OC(c1cncc(-c2sccc2-c2cc(Cl)ccc2OCc2ccccc2)c1)(C(F)(F)F)C(F)(F)F
230 nM | < 0.5 h | 3 nM | 90 nM | 4 nM |  |  |  | O=C(O)c1cncc(-c2sccc2-c2cc(Cl)ccc2OCc2ccccc2)c1
360 nM |  | 23 nM | 160 nM |  |  |  |  | N#CC(O)c1cncc(-c2sccc2-c2cc(Cl)ccc2OCc2ccccc2)c1 (stereo not given)
150 nM | 3 h | 15 nM | 220 nM | 66 nM |  |  |  | O=C(O)Cc1cccc(-c2sccc2-c2cc(Cl)ccc2OCc2ccccc2)c1
220 nM | 2 h | 4 nM | 5 nM | 70 nM |  |  |  | OC(O)(c1cncc(-c2sccc2-c2cc(Cl)ccc2OCc2ccccc2)c1)C(F)(F)F
120 nM | 1 h | 3 nM | 6 nM |  |  |  |  | OC(c1cncc(-c2sccc2-c2cc(Cl)ccc2OCc2ccccc2)c1)C(F)(F)F (stereo not given)
100 nM | < 0.5 h | 4 nM | 70 nM | 7 nM |  |  |  | O=C(O)c1cccc(-c2sccc2-c2cc(Cl)ccc2OCc2ccccc2)c1
